Experimental data reported in publication PMC10390885 (Clinical Cancer Research, 2023).
Where “and” joins values, the source holds several entries; their conditions need not be identical. Equal values may be shown once. Entries after “also recorded” stand apart in the source; their conditions may differ. Read-outs that look alike come from different tables or passages of the source.

Legend:
ER [1] = details: ER+ cell lines; preclinical studies; cited from earlier work
ESR1 mutations in ctDNA = test: FACT next-generation sequencing ctDNA assay; assay type: in vivo, human; details: 1,400 mg; vs 52% pretreatment
[2] = tested on: PIK3CA/AKT1 mutations in ctDNA; test: ctDNA BEAMing digital PCR, PIK3CA/AKT1 mutant allele frequency; assay type: in vivo, human; details: first postbaseline ctDNA sample (cycle 3 day 1 or end-of-treatment)
Procedure, shortened: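 Hotspot mutations were measured in plasma ctDNA by BEAMing digital PCR: AKT1 E17K and PIK3CA C420R, E542K, E545G/K, Q546K, M1043I, H1047L/R/Y. Mutant allele fraction at baseline was compared with the first available post-baseline sample (cycle 3 day 1 or end of treatment) in paired samples.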

[3] = tested on: ESR1 mutant and wild-type patient-derived xenograft models of ER+ breast cancer; details: preclinical, cited from earlier work
ER [4] = details: preclinical studies; cited from earlier work
[5] = tested on: postmenopausal women with ER+/HER2− locally advanced or metastatic breast cancer; test: Phase I safety: adverse events; assay type: in vivo, human
Procedure, shortened: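 Oral tablets were given as a single lead-in dose on day −7, then once daily from day 1 in 28-day cycles. Escalation used a 3+3 design, starting at 600 mg/day with 400 mg steps, plus an expansion cohort at 1,400 mg/day. DLT window ran from day −7 through cycle 1 (35 days). AEs were graded by NCI CTCAE v4.0. All patients dosed on cycle 1 day 1 were included, summarised descriptively.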

ER [6] = test: IHC of ER protein in baseline and on-treatment biopsies; assay type: in vivo, human; details: on-treatment (cycle 2 or 3, day 8) vs baseline biopsies
Procedure, shortened: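 Baseline and on-treatment tumour biopsies (cycle 2 or 3, day 8) were stained for ER by IHC in one laboratory and scored by one pathologist. H-score (0–300) = 3×% strong-intensity nuclei + 2×% intermediate + 1×% weak nuclei among tumour cells. Paired samples only.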

[7] = tested on: ER+/HER2− advanced or metastatic breast cancer; test: Antitumor activity by RECIST v1.1; assay type: in vivo, human
ER [8] = test: [18F]-fluoroestradiol; assay type: in vivo, human; details: cycle 2 day 3 vs baseline; 9 patients with FES-avid disease; 600, 1,000, 1,400 mg
[9] = tested on: advanced ER-positive HER2-negative breast cancer; details: cited from earlier work
[10] = N = 42, considered related to study drug, any grade
[11] = N = 42, considered related to study drug, grade 3
[12] = N = 42, regardless of causality, any grade
[13] = N = 42, regardless of causality, grade 3

For `CC/C(=C(/c1ccc(/C=C/C(=O)O)cc1)c1ccc2[nH]ncc2c1)c1ccc(F)cc1Cl` [GDC-0810, reference compound], the ER antagonist/agonist profile (ER [1]) is given as “partial agonism”.

For `CC1=C(c2cccc(O)c2)[C@H](c2ccc(OCCN3CC(CF)C3)cc2)Oc2ccc(O)cc21` [GDC-0927], the “Prevalence of ESR1 mutations in on-treatment samples” value (ESR1 mutations in ctDNA) is given as 35%, the “Patients with decline in PIK3CA/AKT1 MAF” value [2] is given as 8 of 13 and the “Tolerability at efficacious dose range” value ([3]; 10–100 mg/kg/day) is given as “well tolerated”. The “Antitumor activity in xenograft models” value ([3]; ER+ breast cancer xenograft models) was “induces tumor regression; also recorded: dose-dependent antitumor activity”, the “In vivo efficacious dose range” value [3] was 10 to 100 mg/kg/day and the “ER agonism in the uterus” value (ER [4]) was “lacked ER agonism”. The “AEs leading to withdrawal” value ([5]; N = 42) was “no reports and None”, the Deaths ([5]; N = 42) was “no deaths; also recorded: no reports” and the “Dose modifications due to AEs” value ([5]; N = 42) was “no dose modifications”. For the same molecule, the “Grade 4 or grade 5 AEs” value ([5]; N = 42) was “no grade 4 or grade 5 AEs; also recorded: no grade 4 or 5 AEs”, the “Treatment-related serious adverse events (SAE)” value ([5]; N = 42) was “no reports” and the “Patients with any adverse events” value ([5]; N = 42, 600-1,400 mg once daily oral, regardless of causality, any grade) was 37 n (%) and 37 (88) n (%). The Constipation [5, 10] was 6 n (%) and 6 (14) n (%), the Diarrhea [5, 10] was 5 n (%) and 5 (12) n (%) and the Fatigue [5, 10] was 5 n (%) and 5 (12) n (%). The Hot flush [5, 10] was 8 n (%) and 8 (19) n (%), the Nausea [5, 10] was 8 n (%) and 8 (19) n (%) and the “Patients with at least one adverse event” value [5, 10] was 30 n (%) and 30 (71) n (%). The “Total number of events” value [5, 10] was 109, the Constipation [5, 11] was 0 n (%) and the Diarrhea [5, 11] was 0 n (%). The Fatigue [5, 11] was 0 n (%), the Hot flush [5, 11] was 0 n (%) and the Nausea [5, 11] was 0 n (%). The “Patients with at least one adverse event” value [5, 11] was 0 n (%), the “Total number of events” value [5, 11] was 0 and the Anemia [5, 12] was 6 n (%) and 6 (14) n (%). The Arthralgia [5, 12] was 8 n (%) and 8 (19) n (%), the “Aspartate aminotransferase (AST) increased” value [5, 12] was 5 (12) n (%) and the Asthenia [5, 12] was 5 (12) n (%). The Back pain [5, 12] was 7 n (%) and 7 (17) n (%), the Constipation [5, 12] was 9 n (%) and 9 (21) n (%) and the Cough [5, 12] was 5 (12) n (%). For the same molecule, the Diarrhea [5, 12] was 9 n (%) and 9 (21) n (%), the Fatigue [5, 12] was 8 n (%) and 8 (19) n (%) and the Headache [5, 12] was 6 n (%) and 6 (14) n (%). The Hot flush [5, 12] was 8 n (%) and 8 (19) n (%), the Nausea [5, 12] was 14 n (%) and 14 (33) n (%) and the Pain in extremity [5, 12] was 5 (12) n (%). For the same molecule, the Vomiting [5, 12] was 7 n (%) and 7 (17) n (%), the Anemia [5, 13] was 0 n (%) and the Arthralgia [5, 13] was 0 n (%). For the same molecule, the “Aspartate aminotransferase (AST) increased” value [5, 13] was 0 n (%), the Asthenia [5, 13] was 1 (2) n (%) and the Back pain [5, 13] was 2 n (%) and 2 (5) n (%). For the same molecule, the Constipation [5, 13] was 0 n (%), the Cough [5, 13] was 0 n (%) and the Diarrhea [5, 13] was 0 n (%). The Fatigue [5, 13] was 0 n (%), the Headache [5, 13] was 0 n (%) and the Hot flush [5, 13] was 0 n (%). For the same molecule, the Nausea [5, 13] was 0 n (%), the Pain in extremity [5, 13] was 0 n (%) and the “Patients with any adverse events” value [5, 13] was 9 (21) n (%). For the same molecule, the Vomiting [5, 13] was 0 n (%), the “Patients with AEs that led to dose interruptions” value ([5]; N = 42, seven patients) was 17% and the “Patients with at least one SAE considered unrelated to GDC-0927” value ([5]; N = 42, seven patients) was 17%. The “Patients with AEs of special interest (grade 2 deep vein thrombosis, grade 2 jugular vein thrombosis)” value ([5]; N = 42, two patients, both considered unrelated) was 5%, the DLTs ([5]; day −7 through first cycle (35 days), 600-1,400 mg/day) was “no reports of DLTs” and the MTD ([5]; oral once daily, doses up to the MAD of 1,400 mg/day) was “not reached”. For the same molecule, the “Reduction in ER expression (ER protein, IHC), average” value (ER [6]) was “approximately 40%”, the ER antagonist/agonist profile (ER [1]) was “full antagonist profile” and the ER degradation (ER [1]) was “ER degradation in all ER^+ cell lines tested”. For the same molecule, the “Confirmed complete or partial responses” value ([7]; N = 42) was “no complete or partial responses; also recorded: no confirmed CRs or PRs”, the “Patients with confirmed best overall response of non-CR/PD” value ([7]; five patients, all at 1,400 mg) was 14% and the “Patients achieving clinical benefit” value ([7]; patients with baseline ctDNA ESR1 mutation(s), six of 22) was 27%. The “Patients achieving clinical benefit” value ([7]; patients without detectable baseline ctDNA ESR1 mutations, 6 of 20) was 30% and the “Reduction in FES uptake” value (ER [8]) was > 90%.

In the case of `C[C@@H]1Cc2c(ccc3[nH]ncc23)[C@@H](c2ccc(NC3CN(CCCF)C3)cn2)N1CC(F)(F)F` [camizestrant], the “Median PFS” value ([9]; SERENA-2, camizestrant 75 mg) is given as 7.2 months and the “Median PFS” value ([9]; SERENA-2, camizestrant 150 mg) is given as 7.7 months.

In the case of `C[C@]12CC[C@@H]3c4ccc(O)cc4C[C@@H](CCCCCCCCC[S+]([O-])CCCC(F)(F)C(F)(F)F)[C@H]3[C@@H]1CC[C@@H]2O` (stereo partly drawn) [fulvestrant], the “Median PFS” value ([9]; SERENA-2, patients treated with fulvestrant) is given as 3.7 months.
